Source: PubChem
RBBP9 inh = human RBBP9 inhibitors, primary screen, biochemical, fluorescence polarization, FP-Rh probe, HTS; 0.2% of 220,000 active; inhibition, % at 7.94 µM; Serine hydrolase RBBP9 (Homo sapiens), O75884; AID 1515, 2009; recombinant RBBP9;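 active means inhibition above the campaign mean of all tested compounds plus 3 SD, cut at about 14% in these data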
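system = RBBP9 protein | input = RBBP9 at 2.5 µM in dispensed solution, before mixing | measured by = fluorescence polarization (mP), excitation 525 nm, emission 598 nm | incubation = enzyme-compound preincubation 30 min, then probe labeling 45 min, 25 °C | buffer or medium = Tris-NaCl-Pluronic buffer, pH 8.0 | compound = single dose 7.94 µM | also added = FP-Rh probe, 375 nM dispensing solution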
SIAE inh = human SIAE inhibitors, primary screen, biochemical, fluorescence polarization, FP-Rh probe, 1536-well HTS | 0.69% of 370,000 active | inhibition, % at 9.66 µM | SIAE FP-Rh probe binding | Sialate O-acetylesterase (Homo sapiens), Q9HAT2;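 active means inhibition above a cutoff: mean of compounds within the control limits plus 3 SD of those, cut at about 17% in these data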
Target sequence (Q9HAT2 whole entry, looked up): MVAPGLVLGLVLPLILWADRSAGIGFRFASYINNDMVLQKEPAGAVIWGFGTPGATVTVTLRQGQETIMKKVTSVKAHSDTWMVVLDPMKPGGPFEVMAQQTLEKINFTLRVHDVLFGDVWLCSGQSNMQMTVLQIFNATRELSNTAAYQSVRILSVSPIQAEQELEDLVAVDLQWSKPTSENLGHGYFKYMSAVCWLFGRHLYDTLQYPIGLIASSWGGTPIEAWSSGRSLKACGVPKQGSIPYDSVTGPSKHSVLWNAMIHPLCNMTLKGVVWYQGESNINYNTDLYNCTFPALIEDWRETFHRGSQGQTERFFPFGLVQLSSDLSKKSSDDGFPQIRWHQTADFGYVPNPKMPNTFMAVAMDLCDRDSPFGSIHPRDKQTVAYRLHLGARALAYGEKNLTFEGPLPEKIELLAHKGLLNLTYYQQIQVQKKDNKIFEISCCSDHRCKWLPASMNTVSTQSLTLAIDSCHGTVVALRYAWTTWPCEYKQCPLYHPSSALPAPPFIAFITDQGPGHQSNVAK
mABHD4 FP = ABHD4 inhibitors, primary screen, biochemical, fluorescence polarization, mouse; inhibition, % at 8.92 µM; (Lyso)-N-acylphosphatidylethanolamine lipase (Mus musculus), Q8VD66; 0.54% of 370,000 active; AID 720543, 2013; purified mABHD4, FP-Rh probe fluorescence polarization;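 active means inhibition exceeding the mean over every tested compound plus 3 SD, cut at about 30% in these data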
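assay system = mABHD4 protein | compound dosing = single nominal dose of 8.92 µM, 0.89% DMSO final | read-out basis = percent inhibition of probe binding, normalized to plate controls | schedule = Enzyme–compound pre-incubation 45 min, then probe 60 min, both 25 °C | detection = fluorescence polarization, excitation 525 nm, emission 598 nm, BODIPY TMR filters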
HTRA1 inhibitor = HTRA1 serine protease inhibitors, primary screen, biochemical, fluorescence polarization, HTS. Q92743. recombinant HTRA1, FP-rhodamine activity-based probe. inhibition, % at 5.96 µM. 0.5% of 340,000 active; in the data active means inhibition above about 36%
SIAE confirm = human SIAE inhibitors, retest, confirmation, biochemical, fluorescence polarization, FP-Rh probe, triplicate. shares compounds with SIAE inh. SIAE FP-Rh activity-based probe. inhibition, % at 9.66 µM. 13% of 2,300 active. AID 1117263, 2014;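 active means mean inhibition of the replicates above the hit cutoff set in the primary screen, cut at about 17% in these data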;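 further: inhibitors lower polarization as more probe stays unbound to SIAE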
Numbers stand for hits; - = inactive; . = not tested or not shown. This is a sample that favours compounds with a hit; in the whole collection about 1.4% have one here.

SMILES	RBBP9 inh	SIAE inh	mABHD4 FP	HTRA1 inhibitor	SIAE confirm
CN(c1ccc(NC(=O)Cc2cn(C)c3ccccc23)cc1)c1ccccn1	.	29	-	.	29
CC(C)N1CCC(C)(C(=O)Nc2ccc(-n3cccc3)cc2)C1 (configuration not stated)	.	17	-	.	-
CN(C)C(=O)N1CCN(C(=O)[C@H]2O[C@@H](n3ccc(N)nc3=O)[C@H](O)[C@@H]2O)CC1	.	-	-	.	.
Cc1ccc(Nc2nc(N)nc(N)c2N=O)cc1Cl	.	-	-	.	.
O=C(c1ccc(Cn2c(=O)[nH]c3ccccc3c2=O)cc1)N1CCN(c2ccccn2)CC1	-	-	-	-	.
COc1ccc(NS(=O)(=O)c2cc(NC(=O)c3cccs3)ccc2N2CCCC2)cc1	-	26	-	-	-
Cc1cc2ccccn2c1C(=O)c1ccc(S(=O)(=O)N(C)C)cc1	-	19	-	-	-
CCNC(=S)Nc1cc(C(=O)N2CCCC2)ccc1N1CCCC1	-	23	-	-	-
O=C1OC(Nc2ncccn2)c2ccccc21 (configuration not stated)	-	-	-	-	.
NNC(=O)c1ccc(Cn2cccn2)o1	-	21	-	-	-
Oc1cccc(-c2nc3ccccc3s2)c1	-	-	-	-	.
CCOCCCNC(=S)Nc1ccc2nc(N3CCOCC3)cc(C)c2c1	.	17	-	-	-
O=C(NC(Cc1ccccc1)C(=O)N1CCN(c2ccc(F)cc2)CC1)c1ccccc1 (configuration not stated)	.	-	-	-	.
O=C(Cc1csc(NC(=O)c2ccccc2)n1)NO	-	22	-	-	-
COc1ccc(/C=C/S(=O)(=O)NCc2ccc(F)cc2)c(CNC(=O)OC(C)(C)C)c1	.	-	-	.	.
Cc1ccc(NC(=O)OC2CC3CC2[C@H]2CCCCN2[C@H]3C)cc1 (some centres not stated)	.	-	-	.	.
COc1ccc(C2(O)CN(c3ccc(C)cc3)C3=[N+]2CCCC3)cc1 (configuration not stated)	-	20	-	-	-
C#CCN1C(=O)[C@]2(NCCc3c2[nH]c2ccc(OC)cc32)c2ccccc21	.	-	-	.	.
COc1ccc2c3c([nH]c2c1)C1=NCC[C@]12c1ccccc1N=CN2CC3	.	-	-	.	.
Cc1nc(C(F)(F)F)ccc1C(=O)N1CCC1(C)C(=O)NCc1ccc(Cl)cc1 (configuration not stated)	.	-	-	.	.
CCN1CCN(c2ccc(S(=O)(=O)N3CCCCC3)cc2NC(=O)c2cccc(OC(F)F)c2)CC1	.	20	-	-	-
CCCCN(C(=O)C(C)N1C(=O)c2ccccc2C1=O)c1c(N)n(CCCC)c(=O)[nH]c1=O (configuration not stated)	.	18.6	-	-	-
O=C(NCCc1ccccc1Cl)[C@@H]1CCCN1C(=O)[C@H](Cc1cccnc1)NC(=O)N1CCOCC1	.	-	-	.	.
O=C1c2ccccc2C(=O)N1c1cccc(-c2csc(Nc3ccc4c(c3)OCO4)n2)c1	-	.	.	.	.
O=C(N/N=C1/CC2CCC1C2)c1cc2ccccc2cc1O (configuration not stated)	.	18.8	-	-	-
SMILES	RBBP9 inh	SIAE inh	mABHD4 FP	HTRA1 inhibitor	SIAE confirm
COCCNC(=O)C1(C)CCCN(C(=O)c2ccc(C)c(F)c2)C1 (configuration not stated)	.	-	-	.	.
C[C@@H]1CCCCO[C@@H](CN(C)Cc2ccc(C(F)(F)F)cc2)[C@@H](C)CN([C@H](C)CO)C(=O)c2cc(N(C)C)ccc2O1	.	22	-	-	-
COc1ccc(CNc2ccc3c(c2)ncn3C)cc1OC	.	18	-	-	-
CCCCCC(=O)Nc1ccc(-c2csc(N)n2)cc1	-	18	-	-	-
O=C(N/N=C/c1ccc[nH]1)c1cc2ccccc2cc1O	.	-	-	-	.
c1cc2c3c(cccc3c1)NC1(CCCCC1)N2	-	30	-	-	-
Cc1cccc(C)c1NC(=O)C(c1ccccc1)N1CCC(c2ccccc2)CC1 (configuration not stated)	.	-	-	.	.
O=C(CN1CCN(S(=O)(=O)c2ccc3c(c2)OCCCO3)CC1)N1CCc2ccccc21	.	-	-	-	.
O=C(/C=C/c1cccc(O)c1)c1ccc(N2CCOCC2)cc1	-	-	-	-	.
Cc1ccc(S(=O)(=O)Nc2c(C)n(C)n(-c3ccccc3)c2=O)cc1C(=O)OC(C)C(=O)N(C)c1ccccc1 (configuration not stated)	-	21	-	-	-
CC[C@@H](CCCc1ccc(OC)cc1)CCC(=O)N(c1ccccc1)c1ccccc1	.	-	-	.	.
